Measured values reported in PubChem BioAssay AID504382 (The Scripps Research Institute Molecular Screening Center, 2011).
Among all 2,500 compounds or so, about 460 (18%) were called active. A selection follows. A number with no mark means an inactive call.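 How the source made its calls: active means mean activation above a cutoff of low control average plus 3 SD from the earlier screen (cut at about 12% in these data); inactive means the rest.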

Test: compound fluorescence interference without thin filaments, confirmation, artefact control for cardiac RTF calcium sensitizer project, biochemical (AID 504382)
Settings: IANBD fluorescence interference counterscreen, buffer, EC20 Ca2+; at 7.2 µM; active compounds read high; scaled: EC20 calcium 0, EC100 calcium 100
How it was run: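 Also added: EC20 calcium, 0.472 mM; dosing: single nominal 7.2 µM compound dose, 0.7% DMSO final; timing: 15 min, 25 °C; detection: fluorescence intensity, excitation 480 nm, emission 540 nm; replicates: each compound tested in triplicate wells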

Compound	fluorescence artifact activation
O=C(/C=C/c1cccc(F)c1)Nc1cc(S(=O)(=O)N2CCOCC2)ccc1N1CCCC1	0.02%
NC(=O)c1ccc(NC(=O)COC(=O)c2c3c(nc4ccccc24)/C(=C\c2ccc4c(c2)OCO4)CCC3)cc1	0.16%
COc1ccc(CN2CCC(=O)N([C@H](CO)c3ccccc3)CC2)cc1	6.01%
CCN(CC(=O)Nc1ccccc1C(=O)NC1CC1)Cc1cccs1	25.6% (active)
CCOc1ccc(NC(=O)C2CCN(S(=O)(=O)c3cccnc3)CC2)cc1	-0.04%
O=C(Cc1ccccc1)Nc1cccc(-c2nc3ncccc3o2)c1	0.02%
CCN1CCc2c(sc(NC(=O)c3ccc(S(=O)(=O)N(C)c4ccccc4)cc3)c2C(=O)NC)C1	0.31%
CCOc1cc(/C=C2\N=C(SC(C)C(N)=O)N(c3ccc(OC(F)F)cc3)C2=O)ccc1O (stereo not given)	3.79%
CCNC(=O)NNC(=O)C1CC(c2cccs2)=NO1 (stereo not given)	0%
N#CC1(NC(=O)CN2CCN(S(=O)(=O)c3ccccc3F)CC2)CCCC1	-0.12%
COC(=O)c1c(=O)n(O)c2ccc(OC)cc2[n+]1[O-]	0.04%
CCN1CCN(Cc2c(O)ccc3c2O/C(=C\c2ccc(C)cc2)C3=O)CC1	0.17%
Cc1cnc(C(=O)Nc2nnc(SCc3c(Cl)cccc3Cl)s2)cn1	1.18%
O=C(NN1C(=O)c2ccccc2NC1c1ccco1)c1ccccc1 (stereo not given)	0.03%
NC(=O)c1cc2ccc(O)cc2oc1=NCc1ccccc1	0.04%
CCN1/C(=C/C=C2/SC(=Nc3cccc4ncccc34)N(C)C2=O)Sc2ccccc21	11.5%
NS(=O)(=O)c1ccc(NC(=O)COc2ccc(C(=O)c3ccc(F)cc3)cc2)cc1	545% (active)
CC(C)c1ccc(OCC(=O)NC(Cc2c[nH]c3ccccc23)C(=O)O)cc1 (stereo not given)	0.01%
Cc1ccnc(N2C(=O)c3cccc4c([N+](=O)[O-])ccc(c34)C2=O)c1	3.75%
COc1ccc(Cl)cc1NC(=O)CN(C)C(=O)COc1ccccc1F	0.35%
O=C(CCc1ccc(S(=O)(=O)NCCc2ccccc2)cc1)N1CCN(Cc2ccc3c(c2)OCO3)CC1	-0.04%
Oc1[nH]c2ccc(Br)cc2c1N=Nc1ccc(F)cc1	5.56%
Cc1nc([N+](=O)[O-])c(Br)n1CC(=O)c1ccc2ccccc2c1	0.15%
N#C/C(=C\C=C\c1ccccc1)c1nc(-c2ccc3c(c2)OCO3)cs1	0.13%

Compound	fluorescence artifact activation
N#C/C(=C/c1ccc(N2CCCCC2)o1)C(=O)Nc1ccc2ccccc2c1	52.8% (active)
COc1ccc(CC(=O)NNC(=O)c2ccncc2)cc1	0.18%
CCCCC1=CC2=C(c3ccco3)C(=O)C(C)(OC(=O)c3ccc(OC)cc3)C(=O)C2=CN1CCc1ccccn1 (stereo not given)	5.57%
O=C(CSc1nc2ncc(Br)cc2[nH]1)c1cccc([N+](=O)[O-])c1	3.54%
COc1ccc(C2C(C(C)=O)=C(C)N=c3s/c(=C\c4cc(C)n(C)c4C)c(=O)n32)c(OC)c1 (stereo not given)	4.81%
O=C(COC(=O)C1(c2ccc(F)cc2)CCCC1)N1CCN(C(=O)c2ccco2)CC1	0%
Cc1cc(C)n(-c2nc3ccccc3nc2Nc2ccc3[nH]c(=O)[nH]c3c2)n1	4.66%
COC(=O)c1[nH]c2ccc(C)cc2c1NC(=O)C(C)N1CCN(C2CCCCC2)CC1 (stereo not given)	0.08%
CN(C)c1ccc(/C=C2\SC(N3CCCCC3)=NC2=O)cc1	193% (active)
CSc1ccc(C2NC(=O)c3c(sc4c3CCN(C)C4)N2)cc1 (stereo not given)	4.52%
CC(=O)N1CCCc2cc(S(=O)(=O)N3CCCC(C(=O)Nc4cccc(C)c4)C3)ccc21 (stereo not given)	0.1%
Cc1cc(C)n2nc3nc4c(cc3c2n1)CCCC4	28.7% (active)
O=C1/C(=C/c2ccc(Br)cc2)Oc2cc(O)ccc21	17.9% (active)
COc1ccc(C(=O)c2ccsc2N)cc1	3.39%
C=CCn1c(=O)/c(=C/c2cc(OC)c(OC)c(OC)c2)s/c1=C(/C#N)c1nc2ccccc2n1C	0.02%
COc1cc2c(cc1NC(=O)COC(=O)/C=C/c1ccc([N+](=O)[O-])cc1)oc1ccccc12	796% (active)
Cc1cccc(-n2c(C)cc(C=C3C(=O)c4ccccc4C3=O)c2C)c1	-0.01%
Cc1csc(NS(=O)(=O)c2cccc([N+](=O)[O-])c2)n1	0.08%
N#Cc1ccc(S(=O)(=O)NC2CCCCNC2=O)cc1 (stereo not given)	26.9% (active)
NC(N)=NCc1cccc(I)c1	0.57%
CC(=O)Nc1cccc(NC(=O)CSc2nnc(Cc3cccn3C)n2CCc2ccccc2)c1	2.41%
O=C(CN1C(=O)c2ccccc2C1=O)N1CCN=C1c1ccccc1	19.8% (active)
COc1ccc2c(c1)c(/C=C/c1cc[n+](C)cc1)cn2C	0.08%
O=C(CNCc1cccs1)Nc1ccc(S(=O)(=O)N2CCCCC2)cc1	15.8% (active)

Compound	fluorescence artifact activation
Cc1ccc(N2C(=O)c3cccc4c(N)ccc(c34)C2=O)c2cccnc12	0.51%
N#CCCN(C(=O)c1ccco1)c1ccccc1	1610% (active)
Fc1ccc(CNC(=S)NCc2ccc(F)cc2)cc1	12.3% (active)
CCO[C@@H]1OC(C(=O)O)=C[C@H](c2coc3ccccc3c2=O)[C@H]1CCCO	1.71%
CCOC(=O)c1cc2c(=O)n3ccccc3nc2n(CCOC)c1=NC(=O)c1c(-c2c(F)cccc2Cl)noc1C	0.12%
COCCNC(=O)[C@H]1C[C@@H]1[C@H](NP(=O)(c1ccccc1)c1ccccc1)c1ccccc1	1400% (active)
O=C(NCCCN1CCCC1=O)c1cccc(S(=O)(=O)Nc2ccc(Br)cc2)c1	0.07%
COc1ccc(/C=N/N=C2/CC(C)(C)Cc3n[nH]c(=O)cc32)cc1	357% (active)
COc1ccc(-c2ccc(C3C(C#N)=C(N)Oc4n[nH]c(C)c43)o2)cc1 (stereo not given)	14.3% (active)
COc1cc(/C=C/C(=O)/C=C(O)/C=C/c2ccc(O)c(OC)c2)ccc1O	110% (active)
N#C/C(=C/c1ccc(N2CCOCC2)o1)C(=O)N1CCOCC1	0.41%
O=C1c2ccccc2C(Nc2cccnc2)N1Cc1ccccc1Cl (stereo not given)	10.4%
CC(OC(=O)/C(C#N)=C/c1ccc(N(C)C)cc1)C(=O)N(C)Cc1ccccc1 (stereo not given)	4.84%
Clc1ccccc1/C=N/NC1=Nc2cccc3cccc1c23	0.08%
N=C1/C(=C\c2coc3ccccc3c2=O)C(=O)N=C2SC=CN12	-0.01%
Cc1c2ccccc2nc2c(F)c(N(C)C)c(F)c(F)c12	0.16%
NC(=O)c1c[nH]c2ccccc12	288% (active)
CCOc1ccc(Nc2nc(N)c([N+](=O)[O-])c(NCc3ccccc3)n2)cc1	0.09%
CCOC(=O)c1ccc(N=c2sc(C(=O)OC)cc(=O)n2CCCN2CCOCC2)cc1	-0.02%
Cc1cccc(NC(=S)Nc2ccc(N3CCOCC3)cc2)c1C	0.78%
CS(=O)(=O)c1ccc(C(=O)OCC(=O)Nc2cccnc2Cl)cc1[N+](=O)[O-]	0%
CCSc1cc(N2CCCC2)nc(-c2ccc(Cl)cc2)n1	0.62%
N#Cc1ccccc1OCC(=O)OCC(=O)c1ccc2c(c1)NC(=O)CO2	5.5%
O=[N+]([O-])c1ccc(C2=NN(c3ccccc3)C(c3ccco3)C2)cc1 (stereo not given)	-0.01%

Compound	fluorescence artifact activation
Cc1ccccc1N=Cc1cc2c(cc1O)OC(N)=C(C#N)C2c1ccccc1 (stereo not given)	0.04%
Cc1cc(C)c(C#N)c(SCc2nnc(-c3ccccc3)o2)n1	14.5% (active)
COc1ccc(-n2c(O)c(/C=N/NS(=O)(=O)c3cccc([N+](=O)[O-])c3)c3ccccc3c2=O)cc1OC	0.15%
CSC1=NSC2=NC(=O)/C(=C/c3coc4ccccc4c3=O)C(=N)N12	0.27%
CCOc1ccc(C(C(=O)NC2CCCCC2)N(C(=O)Cc2cccs2)c2ccc(-n3cnnn3)c(OC)c2)cc1 (stereo not given)	0.09%
C[C@H](CO)N1C[C@H](C)[C@@H](CN(C)C(=O)Nc2ccc(F)cc2)Oc2ccc(NS(C)(=O)=O)cc2C1=O	0.09%
Cc1nc(Cl)c2c(n1)NC1=C(O2)C(=O)CCC1	0.77%
CC[n+]1c(/C=C2\Sc3ccccc3N2C)ccc2cccc(C)c21	0.11%
CN(C)C=NC(=O)c1cc(C(=O)c2ccccc2Cl)c[nH]1	0.08%
O=C(c1ccccc1)N1CCN(CC#CC2(O)CCCCC2)CC1	-0.05%
CN1C/C(=C\c2ccc(N3CCOCC3)cc2)C(=O)/C(=C/c2ccc(N3CCOCC3)cc2)C1	0.12%
CCN(CC)c1ccc2c(c1)oc(=O)c1c(Cl)cc(=O)oc12	21.4% (active)
O=C1CCC[C@@H]2C[C@@]3(C[C@@H]4CCN1[C@H]24)Nc1cc([N+](=O)[O-])ccc1NC3=NC1CCCCC1	10.3%
C[C@H](CO)N1C[C@H](C)[C@@H](CN(C)Cc2ccncc2)Oc2c(NS(=O)(=O)c3ccc(F)cc3)cccc2C1=O	0.19%
O=C(NCc1ccco1)c1cc(-c2cccc(Cl)c2)on1	0.3%
CCN(CC)c1ccc(/C=C(\C#N)C(=O)c2ccc(Br)cc2)cc1	-0.11%
CC[C@@]1(O)C(=O)OCc2c1cc1n(c2=O)Cc2cc3c(CN(C)C)c(O)ccc3nc2-1	6.14%
O=C1c2cccc3cc([N+](=O)[O-])cc(c23)C(=O)N1CCN1CCCC1	0.08%
CCCN(CCC)C(=O)C1c2ccccc2Oc2ccccc21	3.9%
CC(O)c1cccc(N=Cc2ccc3ccccc3c2O)c1 (stereo not given)	6.46%
CCC[C@@H](CN1CCC[C@H]1CN1C(N)=NC[C@@H]1Cc1ccccc1)N1C[C@@H](Cc2ccccc2)N(CCCC2CCCC2)C1=N	7.46%
CCCN1CC=C2C(C#N)=C(N)C(C#N)(C#N)C(c3cccc(OC)c3OC)C2C1 (stereo not given)	0.1%
C=CCn1c(C)c(C(C)=O)c(N2CCN(c3ccccc3)CC2)nc1=S	28.9% (active)
